Reference: ChEMBL document CHEMBL1146868, “Design, synthesis, and biophysical and biological evaluation of a series of pyrrolobenzodiazepine-poly(N-methylpyrrole) conjugates” (J Med Chem, 2006)

Key:
[1] = tested on: Panel NCI-60 (60 carcinoma cell lines); experiment: Cytotoxicity against human NCI60 cell line […]; type: functional; conditions: for CC50: read-out: LC50 (the source's name)
K562 = experiment: Cytotoxicity against human K562 cell line after 96 hrs by MTT assay; type: functional; conditions: K562, 96 h
MCF7 [2] = experiment: Uptake in human MCF7 cells at 100 uM after 24 hrs; type: ADME, cell-based; conditions: mcf7, 24 h
Procedure, shortened: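 MCF-7 cells were exposed to the conjugates for 24 h, at up to 100 µM. Cellular and nuclear uptake was assessed from intrinsic fluorescence.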

Nucleic Acid = experiment: Inhibition of DNA transcription at 5 uM; type: functional
Procedure, shortened: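 In vitro transcription of a DNA template by a viral RNA polymerase. Read-out is the sites where transcription stops and the amount of full-length 266-nt transcript. Activity is expressed as 50% inhibition of full-length transcript synthesis.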

MCF7 [3] = experiment: Uptake in human MCF7 cells after <1 hr; type: ADME, cell-based; conditions: mcf7, 1 h

Row | SMILES | GI50 [1] [nM] | TGI [1] [nM] | CC50 [1] [nM] | GI50 (K562) [nM] | Drug uptake (MCF7 [2]) | inhibition (Nucleic Acid) [%] | Drug uptake (MCF7 [3])
1 | COC(=O)c1cc(NC(=O)c2cc(NC(=O)c3cc(NC=O)cn3C)cn2C)cn1C | 16600 | 44700 | 85100 | > 10000 | – | – | –
2 | COC(=O)c1cc(NC(=O)c2cc(NC(=O)c3cc(NC(=O)CCOc4cc5c(cc4OC)C(=O)N4CCC[C@H]4C=N5)cn3C)cn2C)cn1C | 47 | 1760 | 56200 | 346 | – | – | –
3 | COC(=O)c1cc(NC(=O)c2cc(NC(=O)c3cc(NC(=O)CCCOc4cc5c(cc4OC)C(=O)N4CCC[C@H]4C(=O)N5)cn3C)cn2C)cn1C | 49000 | > 50000 | > 50000 | > 10000 | – | – | –
4 | COC(=O)c1cc(NC(=O)c2cc(NC(=O)c3cc(NC(=O)c4cc(NC(=O)CCCOc5cc6c(cc5OC)C(=O)N5CCC[C@H]5C=N6)cn4C)cn3C)cn2C)cn1C | 7 | 18 | 1510 | 47 | Active | 50 | –
5 | C=C1C[C@H]2C=Nc3cc(OCCCOc4cc5c(cc4OC)C(=O)N4CC(=C)C[C@H]4C=N5)c(OC)cc3C(=O)N2C1 [SJG-136] | 7.4 | 87.1 | 562 | 3.8 | – | – | –
6 | COC(=O)c1cc(NC(=O)CCCOc2cc3c(cc2OC)C(=O)N2CCC[C@H]2C=N3)cn1C | 47 | 323 | 11500 | 51 | – | 50 | Active
7 | COC(=O)CCCOc1cc2c(cc1OC)C(=O)N1CCC[C@H]1C=N2 | 1740 | 11800 | 46800 | 526 | – | – | –
8 | COC(=O)c1cc(NC(=O)c2cc(NC(=O)CCCOc3cc4c(cc3OC)C(=O)N3CCC[C@H]3C=N4)cn2C)cn1C | 11 | 120 | 10000 | 7.1 | Active | 50 | –
9 | COC(=O)c1cc(NC(=O)c2cc(NC(=O)c3cc(NC(=O)c4cc(NC(=O)c5cc(NC(=O)CCCOc6cc7c(cc6OC)C(=O)N6CCC[C@H]6C=N7)cn5C)cn4C)cn3C)cn2C)cn1C | 9 | 29 | 1260 | 83 | Active | 50 | –
10 | COC(=O)c1cc(NC(=O)c2cc(NC(=O)c3cc(NC(=O)CCCN(C)C)cn3C)cn2C)cn1C | 72400 | > 100000 | > 100000 | > 10000 | – | – | –
11 | COC(=O)c1cc(NC(=O)c2cc(NC(=O)c3cc(NC(=O)c4cc(NC(=O)c5cc(NC(=O)c6cc(NC(=O)CCCOc7cc8c(cc7OC)C(=O)N7CCC[C@H]7C=N8)cn6C)cn5C)cn4C)cn3C)cn2C)cn1C | 8 | 54 | 1900 | 30 | Active | 50 | –
12 | COC(=O)c1cc(NC(=O)c2cc(NC(=O)c3cc(NC(=O)CCCOc4cc5c(cc4OC)C(=O)N4CCC[C@H]4C=N5)cn3C)cn2C)cn1C | 15 | 32 | 1070 | 41 | Active | 50 | –
